From ChEMBL document CHEMBL3108731, “A development of chimeric VEGFR2 TK inhibitor based on two ligand conformers from PDB: 1Y6A complex--medicinal chemistry consequences of a TKs analysis” (Eur J Med Chem, 2014)
The source made the active and inactive calls. The rule behind the calls is not given here.

Experiments:
[1] = molecular target: Vascular endothelial growth factor receptor 2 (Homo sapiens, UniProt P35968); assay: Inhibition of GST-tagged recombinant human VEGFR2 expressed in Sf9 cells by radiometric assay; assay type: cell-based
HL-60 = assay: Antiproliferative activity against human HL60 cells after 3 days by MTT assay; assay type: functional, cell-based; details: HL-60, 72 h
How it was run: (§1)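 MTT dye-reduction assay: 3×10^3 BAE or 2×10^3 tumour cells in their own growth media were given serial dilutions of compound for 3 days at 37 °C, 5% CO2. MTT (5 mg/ml stock in PBS) was added for 4 h, and formazan was dissolved in 0.04 N HCl/2-propanol and read at 550 nm. IC50 is the concentration giving 50% survival; values are mean ± S.D. of at least three experiments in triplicate.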

[2] = Antiproliferative activity against human HT1080 cells after 3 days by MTT assay; assay type: functional, cell-based; details: HT-1080, 72 h; how it was run: as §1
MDA-MB-231 = assay: Antiproliferative activity against human MDA-MB-231 cells after 3 days by MTT assay; assay type: functional, cell-based; details: MDA-MB-231, 72 h; how it was run: as §1
U2OS = assay: Antiproliferative activity against human U2OS cells after 3 days by MTT assay; assay type: functional, cell-based; details: 72 h; how it was run: as §1
Danio rerio [3] = species on record: Danio rerio; assay: Antiangiogenic activity in zebrafish embryo up to 24 hrs by GFP assay; assay type: functional, organism-based
How it was run: (§2)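 Embryos of transgenic Zebrafish line TG(fli1:EGFP)y1 were used; a fli-1 promoter drives GFP expression in the endothelium. Embryos were incubated with different compound concentrations, and angiogenesis was assessed by live fluorescence imaging. Data are the percentage of treated embryos showing inhibited angiogenesis.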

Danio rerio [4] = species on record: Danio rerio; assay: Antiangiogenic activity in zebrafish embryo assessed as inhibition of intersegmental blood vessel growth at 10 uM up to 24 hrs by GFP assay; assay type: functional, organism-based; how it was run: as §2
Danio rerio [5] = species on record: Danio rerio; assay: Antiangiogenic activity in zebrafish embryo at 10 uM up to 24 hrs by GFP assay; assay type: functional; how it was run: as §2
Danio rerio [6] = species on record: Danio rerio; assay: Antiangiogenic activity in zebrafish embryo at 20 uM up to 24 hrs by GFP assay; assay type: functional; how it was run: as §2
Danio rerio [7] = species on record: Danio rerio; assay: Toxicity in zebrafish embryo up to 24 hrs by GFP assay; assay type: organism-based; details: in vivo
BAEC [8] = assay: Antiangiogenic activity in BAEC assessed as inhibition of cell migration to extracellular matrix at 1 uM after 7 hrs by wound-healing assay; assay type: functional; details: Bos taurus
How it was run: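 Confluent BAEC monolayers were wounded with a pipette tip to give one 1 mm-wide acellular lane. After washing, cells received complete medium without or with compound. The same fields were photographed at 0 and 7 h. Regrowth into the cell-free area was expressed as % recovered area, mean ± SD, n = 3.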

[9] = Antiproliferative activity against BAEC after 3 days by MTT assay; assay type: functional; details: Bos taurus, 72 h; how it was run: as §1
HT-29 = assay: Antiproliferative activity against human HT-29 cells after 3 days by MTT assay; assay type: functional, cell-based; details: HT-29, 72 h; how it was run: as §1
BAEC [10] = assay: Antiangiogenic activity in BAEC assessed as inhibition of capillary tube formation after 7 hrs by matrigel assay; assay type: functional; details: Bos taurus
How it was run: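 BAE cells (5×10^4 per well) in DMEM were seeded on Matrigel (about 10.5 mg/mL) that had polymerized at 37 °C for at least 30 min. Cells were given compound at several amounts and kept at 37 °C, 5% CO2 for 7 h. Cord/tube formation was viewed at 200×. Each concentration was run in duplicate and scored by two independent observers.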

Danio rerio [11] = species on record: Danio rerio; assay: Antiangiogenic activity in zebrafish embryo at 5 uM up to 24 hrs by GFP assay; assay type: functional; how it was run: as §2
BAEC [12] = assay: Induction of apoptosis in BAEC assessed as chromatin condensation at 0.5 to 1 uM after 14 hrs by Hoechst staining; assay type: functional; details: Bos taurus
How it was run: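 Subconfluent BAE cells on chamber slides were treated for 14 h with the indicated concentrations in complete medium. Cells were then PBS-washed, formalin-fixed and stained with Hoechst for 2 min. Nuclear morphology (chromatin condensation) was examined by fluorescence microscopy.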

Vascular endothelial growth factor receptor 2, sequence (P35968 whole entry): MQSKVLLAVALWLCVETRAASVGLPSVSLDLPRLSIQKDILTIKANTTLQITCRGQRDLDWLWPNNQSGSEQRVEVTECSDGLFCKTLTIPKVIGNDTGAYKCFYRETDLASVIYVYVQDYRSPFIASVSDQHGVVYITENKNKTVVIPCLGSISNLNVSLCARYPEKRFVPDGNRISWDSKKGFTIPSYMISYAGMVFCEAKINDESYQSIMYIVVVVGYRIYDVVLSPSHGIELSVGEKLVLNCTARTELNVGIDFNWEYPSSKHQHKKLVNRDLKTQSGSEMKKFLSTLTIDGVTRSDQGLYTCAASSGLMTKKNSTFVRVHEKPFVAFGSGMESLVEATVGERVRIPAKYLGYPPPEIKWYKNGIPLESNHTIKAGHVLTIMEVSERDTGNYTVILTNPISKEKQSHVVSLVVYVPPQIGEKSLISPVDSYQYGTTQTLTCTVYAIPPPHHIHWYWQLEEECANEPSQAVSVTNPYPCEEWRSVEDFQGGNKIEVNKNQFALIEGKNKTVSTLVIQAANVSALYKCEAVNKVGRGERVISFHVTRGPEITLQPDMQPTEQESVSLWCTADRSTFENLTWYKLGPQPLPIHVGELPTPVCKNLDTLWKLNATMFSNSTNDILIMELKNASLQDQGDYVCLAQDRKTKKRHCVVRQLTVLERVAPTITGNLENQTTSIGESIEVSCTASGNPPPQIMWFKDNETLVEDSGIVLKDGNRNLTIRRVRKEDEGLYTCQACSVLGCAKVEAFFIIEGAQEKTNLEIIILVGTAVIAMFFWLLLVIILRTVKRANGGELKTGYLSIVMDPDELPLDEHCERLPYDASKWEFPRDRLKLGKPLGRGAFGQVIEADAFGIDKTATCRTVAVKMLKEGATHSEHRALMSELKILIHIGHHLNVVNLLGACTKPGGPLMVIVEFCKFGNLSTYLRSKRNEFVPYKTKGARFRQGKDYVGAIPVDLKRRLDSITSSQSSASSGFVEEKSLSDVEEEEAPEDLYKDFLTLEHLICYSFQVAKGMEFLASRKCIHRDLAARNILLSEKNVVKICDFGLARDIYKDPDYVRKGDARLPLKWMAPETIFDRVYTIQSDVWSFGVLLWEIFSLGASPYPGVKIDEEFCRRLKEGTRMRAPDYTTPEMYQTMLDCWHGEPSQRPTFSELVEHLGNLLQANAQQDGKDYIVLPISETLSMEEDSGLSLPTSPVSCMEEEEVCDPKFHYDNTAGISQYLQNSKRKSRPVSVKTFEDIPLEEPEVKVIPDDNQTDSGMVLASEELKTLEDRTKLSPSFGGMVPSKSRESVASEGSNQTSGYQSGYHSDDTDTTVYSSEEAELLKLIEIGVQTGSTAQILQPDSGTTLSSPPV

In the case of CCS(=O)(=O)c1ccc(OC)c(Nc2ncc(-c3cc(-c4cccnc4)cc(-c4cccnc4)c3)o2)c1, the IC50 [1] is reported as 0.17 µM.
In the case of CCS(=O)(=O)c1ccc(OC)c(Nc2ncc(-c3cc(-c4cccnc4)cc(-c4ccccn4)c3)o2)c1, the IC50 [1] is reported as 0.0512 µM.
Compound CCS(=O)(=O)c1ccc(OC)c(Nc2ncc(-c3cc(-c4ccccn4)cc(-c4ccccn4)c3)o2)c1 has an IC50 (HL-60) of 17.8 µM, an IC50 [2] of 2.43 µM and an IC50 (MDA-MB-231) of 3.99 µM. For the same compound, the IC50 (U2OS) was 2.03 µM, the inhibition (Danio rerio [3]) was “Dose-dependent effect” and the IC50 [1] was 0.0151 µM. The inhibition (Danio rerio [4]) was “Active”, the “inhibition (INH)” value (Danio rerio [5]) was 53% and the “inhibition (INH)” value (Danio rerio [6]) was 87%. For the same compound, the Activity (Danio rerio [7]) was “Non-toxic”, the inhibition (BAEC [8]) was “Active” and the IC50 [9] was 0.37 µM. For the same compound, the IC50 (HT-29) was 15.2 µM, the inhibition (BAEC [10]) was “Dose-dependent effect” and the “inhibition (INH)” value (Danio rerio [11]) was 7%. For the same compound, the Activity (BAEC [12]) was “Active”.
In the case of CCS(=O)(=O)c1ccc(OC)c(Nc2ncc(-c3cc(Br)cc(-c4ccccn4)c3)o2)c1, the IC50 [1] is reported as 0.202 µM.
